The source of these data is PubChem BioAssay AID2152 (The Scripps Research Institute Molecular Screening Center, 2009).

Hit rate of the full screen: of about 2,300 compounds, about 25 (1%) were called active. This is one part of a sample in which actives are shown more often than they occur.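 Rule for the calls: active = mean inhibition over three replicate wells above the hit threshold derived in the earlier primary screen (cut at about 45% in these data); inactive = the rest.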

This assay has as its system Hepatitis C virus core protein (core106 dimerization). Nature of the assay: blockers of core106 self-association – biochemical, TR-FRET, triplicate, confirmation (AID 2152).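 Note: 0% = DMSO wells and 100% = unlabelled core106 competitor control.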 Conditions: TR-FRET GST-/Flag-core106 dimerization, HTRF; at 5 µM; active compounds read high. In short, it runs like this:
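Test system: GST- and Flag-tagged HCV core106 peptides, dimerization via antibody TR-FRET / Amount: 17 nM Flag- plus 13.5 nM GST-core106 / Probe or stimulus: Eu(K)-anti-GST plus XL665-anti-FLAG antibodies / Compound dosing: one 5 µM dose, 0.5% DMSO / Times: 4 h incubation, 22.5 °C / Technique: TR-FRET, 340 nm excitation, 671/617 nm emission / Evaluation: percent inhibition from emission ratio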
(Time-resolved FRET reads energy transfer from a long-lived donor to a nearby acceptor.)
In the case of `C/C=C\C=C/C(=O)Nc1cccc(C2=NOC3(C2)C[C@@H](C(N)=O)N(C(=O)[C@H]2CCC(=O)N2)C3)c1` (some centres not stated), the inhibition – broadly, the change of the read-out against control, counted positive when it falls – is -14.3% (inactive).

In the case of `O=C(Nc1ccc(N2CCCC2)c(Cl)c1)c1ccc2c(c1)OCCO2`, the inhibition was -0.93% (inactive). For the molecule `CCN(CC)c1cc2nc(C)n(Cc3ccccc3)c(=O)c2cc1NC(=O)C1CC1`, the inhibition is 3.07% (inactive).

On to `O=C(Cn1cnc2sc(-c3ccccc3)cc2c1=O)NCc1ccco1`, for which the inhibition was 3.55% (inactive). `CC(C)Cn1c(-c2ccccc2)nc(=S)c2c1CCCC2`: the inhibition was 2.05% (inactive). In the case of `COc1ccc(C(=O)N/N=C(\C)c2ccc3c(c2)C2C=CCC2C(c2ccccc2)N3)cc1` (configuration not stated), the inhibition was 1.09% (inactive). In the case of `C=CCn1c(C)cc(C(=O)COC(=O)c2ccc3c(c2)NC(=O)CS3)c1C` it was -0.86% (inactive); in that of `O=c1c2c3nc4ccccc4nc3n(/N=C/c3ccco3)c2ncn1CCC1=CCCCC1`, 2.56% (inactive). In the case of `COc1ccc2c(c1)[nH]c(=O)c1sc3ccccc3c12` it was -0.73% (inactive). In the case of `O=C(Nc1nnc(-c2ccccc2Cl)o1)c1nc2ccccc2s1` it was -8.09% (inactive); in that of `COc1ccc(CCNC(=O)c2ccc3c(c2)NC(=O)C(CSCc2cc(C)ccc2C)N3)cc1OC` (configuration not stated), 2.87% (inactive). On to `CCOc1ccccc1C1C(C#N)=C(N)SC(N)=C1C#N`, for which the inhibition is 1.92% (inactive). In the case of `O=C(NCCN1C(=O)S/C(=C\c2ccc(Cl)c(Cl)c2)C1=O)c1ccc2c(c1)C(=O)N(Cc1ccncc1)C2=O` it was 6.43% (inactive); in that of `COc1cccc(/C=N/NC(=O)c2nc(-c3ccccc3)cc(-c3ccccc3)n2)c1`, 6.79% (inactive). For `CC1CCc2sc(C(=O)N/N=C/c3ccc([N+](=O)[O-])cc3)cc2C1` (configuration not stated) the value was -11.5% (inactive). In the case of `O=C(O)C1Nc2c(O)cccc2C2C=CCC12` (configuration not stated), the inhibition is 53.8% (active). For `Cc1ccc(NC(=O)Nc2nnc(Cc3ccc([N+](=O)[O-])cc3)s2)cc1` the value was 6.61% (inactive). For `COc1cccc2c1NC(C(=O)O)C1CC=CC21` (configuration not stated) the value was 8.1% (inactive); for `O=C(N/N=C/c1ccc([N+](=O)[O-])o1)c1cn(-c2ccccc2)nc1-c1ccc(Cl)cc1`, -1.11% (inactive); for `CN1CCc2c(sc3c2c(=O)n(-c2ccccc2)c2nnc(SCc4ccccc4)n32)C1`, 3.83% (inactive). For `COc1ccc(C2CC(c3ccccc3)=NN2c2ccc(/C=N/NC(=O)c3ccncc3)cc2)cc1` (configuration not stated) the value was -1.14% (inactive); for `O=C1C(Cc2ccccc2)S/C(=N/N=C/c2ccco2)N1c1ccccc1` (configuration not stated), -8.03% (inactive).

Turning to `COc1ccc(N2CCN(C(=O)c3ccc4c(c3)NC(=O)C(CSCc3ccc(C)cc3)N4)CC2)cc1` (configuration not stated), the inhibition is 27% (inactive). For `CN(C(=O)COC(=O)c1cc(-c2ccco2)nc2ccccc12)C1CCS(=O)(=O)C1` (configuration not stated) the value was 49.6% (active); for `c1ccc(-c2cc(-c3nn4c(-c5ccco5)nnc4s3)c3ccccc3n2)cc1`, 16.7% (inactive). In the case of `CC1Cc2ccccc2N1Cc1cc(=O)n2ccsc2n1` (configuration not stated) it was 3.14% (inactive); in that of `COc1ccc(CC(=O)Nc2ccc(-c3nnc(-c4ccccc4)o3)cc2)cc1`, 11.4% (inactive). As to `CC(=O)Oc1ccc(C(=O)[C@H]2[C@H]3C(=O)N(c4ccccc4)C(=O)[C@H]3[C@@H]3C=CC=NN32)cc1`, the inhibition was -1.31% (inactive). With `C=CCN1C=C2C(=O)C(C)(OC(=O)CCc3ccccc3)C(=O)C=C2C=C1c1ccc(C#N)cc1` (configuration not stated), the inhibition was 0.52% (inactive).

For `Cc1cccc(N(C)S(=O)(=O)c2ccc3c(c2)C(C)(C)C(=O)N3C)c1`, the inhibition is 4.84% (inactive). In the case of `Cc1ccc(C2CC(=O)N3CN(c4ccc(Br)cc4)CSC3=C2C#N)o1` (configuration not stated) it was -1.74% (inactive); in that of `CN(CC(=O)Nc1c(Cl)cccc1Cl)C(=O)c1cccc(-n2cccc2)c1`, 2.1% (inactive). In the case of `CC(C)[C@H](NS(=O)(=O)c1ccccc1)C(=O)OCC(=O)N1N=C(c2ccc(Cl)cc2)CC1c1ccco1` (some centres not stated) it was -2.37% (inactive); in that of `COc1ccc2c(c1[N+](=O)[O-])CCC/C2=N/OC(=O)c1ccccc1SC`, -1.21% (inactive); in that of `O=C1COc2ccc(C(=O)COC(=O)/C=C/c3ccc(Br)o3)cc2N1`, 35.5% (inactive). For the molecule `O=c1c2ccccc2nc2sc3ccccc3n12`, the inhibition is -1% (inactive). In the case of `N=c1c(C(=O)NCc2ccco2)cc2c(=O)n3ccccc3nc2n1Cc1ccc(Cl)cc1` it was 9.28% (inactive); in that of `CC1(OC(=O)CCc2ccccc2)C(=O)C=C2C=C(c3ccc(C#N)cc3)N(c3ccccc3)C=C2C1=O` (configuration not stated), 1.14% (inactive); in that of `C=CCn1c(C)cc(C2=NNC(=Nc3ccc(C)cc3)SC2)c1C`, -4.54% (inactive).

`O=C(NNC(=O)c1cccc(-n2cccc2)c1)c1ccc(F)cc1`: the inhibition is 9.23% (inactive). Take `COc1cc(C(=O)NCC(=O)OCC(=O)c2cccc3ccccc23)cc(OC)c1OC`: the inhibition was -3.85% (inactive). With `COc1ccc(OC)c(-c2csc(NC(=O)CSc3ccc([N+](=O)[O-])cc3)n2)c1`, the inhibition is -0.57% (inactive).

Take `Cc1nc2nc(SCC(=O)NCCCN3CCCCCC3)nn2c(C)c1Cc1ccccc1`: the inhibition was 13.3% (inactive).

Consider `O=C(OCC(=O)c1ccc(Cl)s1)c1cnccn1`, for which the inhibition is 1.14% (inactive). In the case of `COc1ccccc1Nc1ncc(-c2cccs2)s1` it was -8.18% (inactive); in that of `Cc1ccc(-c2csc(C3=C(O)CN(NC(=O)c4ccc([N+](=O)[O-])cc4)C3=N)n2)cc1`, 6.2% (inactive); in that of `O=C1c2c(O)cccc2Cc2cccc(O)c21`, 53.6% (active). On to `O=C(/C=C/c1ccc2ccccc2n1)N1CCN(c2ccccc2)CC1`, for which the inhibition is -3.48% (inactive). For `O=C1c2ccccc2C(Nc2ccc3c(c2)OCO3)N1Cc1ccc2c(c1)OCO2` (configuration not stated) the value was -1.13% (inactive). Regarding `COC(=O)c1ccc(Nc2cc(C)nc(-c3ccccc3O)n2)cc1`, the inhibition is 6.69% (inactive).

Turning to `O=C(CN(c1ccc(Cl)c(C(F)(F)F)c1)S(=O)(=O)c1ccccc1)N/N=C/c1cccc2c1OCCO2`, the inhibition was -4.47% (inactive). For `O=c1ccc2c(-c3ccccc3)c3ccc(O)cc3oc-2c1` the value was -13.9% (inactive).
